ChEMBL document CHEMBL1144836, “Constituents of the sea cucumber Cucumaria okhotensis. Structures of okhotosides B1-B3 and cytotoxic activities of some glycosides from this species” (J Nat Prod, 2008)

How the values were obtained:
[1] = Cytotoxicity against mouse JB6Cl41 cells; assay type: functional, cell-based; conditions: JB6 Cl41
[2] = Decrease in TPA induced AP1 dependent transcription in mouse JB6 Cl41 cells at 1.1 ug/ml by luciferase assay; assay type: functional; design: scale not given: the % may be the effect or the level left
Method in brief: (§1)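 JB6-LucAP-1 reporter cells activated with EGF (10 ng/mL), TPA (20 ng/mL) or UVB (4 kJ/m2), plated at 6 × 10^3/well in 5% FBS/MEM and kept 24 h. Compound added in 0.1% FBS-MEM for 24 h. Cells lysed 1 h at room temperature, then luciferase luminescence read. Two independent experiments, five samples per concentration.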

[3] = Decrease in EGF induced AP1 dependent transcription in mouse […] cells at 1.1 ug/ml by luciferase assay; assay type: functional; design: scale not given: the % may be the effect or the level left; method in brief: as §1
[4] = Inhibition EGF induced mouse JB6 P+Cl41 cells colony formation in soft agar; assay type: functional
Method in brief: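 JB6 P+ Cl41 cells (8 × 10^3/mL) activated with EGF (10 ng/mL), in 0.33% BME agar with 10% FBS over a 0.5% BME agar layer, compound in both layers. Kept 1 week at 37 °C, 5% CO2. Colonies scored by microscopy and INCC50 derived. Two independent experiments in triplicate.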

[5] = Decrease in UVB induced AP1 dependent transcription in mouse JB6 Cl41 cells at 0.7 ug/ml by luciferase assay; assay type: functional; design: scale not given: the % may be the effect or the level left; method in brief: as §1
[6] = Increase in p53 dependent transcription in mouse JB6 Cl41 cells at 1.8 ug/ml by luciferase assay; assay type: functional
Method in brief: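 JB6-Lucp53 reporter cells, not activated, plated at 6 × 10^3/well in 5% FBS/MEM and kept 24 h. Compound added in 0.1% FBS-MEM for 24 h. Cells lysed 1 h at room temperature, then luciferase luminescence read. Two independent experiments, five samples per concentration.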

THP-1 = test: Cytotoxicity against human THP1 cells; assay type: functional, cell-based
HeLa = test: Cytotoxicity against human HeLa cells; assay type: functional, cell-based
Method in brief: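 HeLa cells seeded at 6000 cells/well and cultured 12 h in RPMI with 10% FBS. Medium then replaced with 5% FBS-RPMI containing test concentrations, 22 h incubation. MTS added and reduction read 2 h later by absorbance at 492 nm, with 690 nm as background.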

[7] = Decrease in EGF induced NFKappaB dependent transcription in mouse JB6 Cl41 cells at 0.7 ug/ml by luciferase assay; assay type: functional; design: scale not given: the % may be the effect or the level left
Method in brief: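 JB6-LucNF-κB reporter cells activated with EGF (10 ng/mL), plated at 6 × 10^3/well in 5% FBS/MEM and kept 24 h. Compound added in 0.1% FBS-MEM for 24 h. Cells lysed 1 h at room temperature, then luciferase luminescence read. Two independent experiments, five samples per concentration.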

SMILES	IC50 [1]	Activity [2]	Activity [3]	INCC50 [4]	Activity [5]	Activity [6]	IC50 (THP-1)	IC50 (HeLa)	Activity [7]
CO[C@@H]1[C@@H](O)[C@H](O[C@@H]2[C@@H](O)[C@H](O[C@H]3[C@H](O)[C@@H](O[C@@H]4OC[C@@H](O)[C@H](O)[C@H]4O)[C@H](O[C@H]4[C@H](OC5CC[C@]6(C)[C@H]7CCC89C(=O)O[C@@](C)(CCCC(C)C)C8[C@@H](OC(C)=O)C[C@@]9(C)C7=CC[C@H]6C5(C)C)OC[C@@H](OS(=O)(=O)[O-])[C@@H]4O)O[C@@H]3C)OC[C@H]2O)O[C@H](CO)[C@H]1O.[Na+] (stereo partly specified) [FRONDOSIDE A]	5.9 µg/mL	20%	51%	0.8 µg/mL	41%	39%	4.5 µg/mL	2.1 µg/mL	37%
C=C(C)CCC[C@]1(C)OC(=O)C23CC[C@H]4C(=CC[C@H]5C(C)(C)C(O[C@@H]6OC[C@@H](OS(=O)(=O)[O-])[C@H](O)[C@H]6O[C@@H]6O[C@H](CO)[C@@H](O[C@@H]7O[C@H](CO)[C@@H](O)[C@H](O[C@@H]8O[C@H](CO)[C@@H](O)[C@H](OC)[C@H]8O)[C@H]7O)[C@H](O)[C@H]6O[C@@H]6OC[C@@H](O)[C@H](O)[C@H]6O)CC[C@]45C)[C@]2(C)C[C@H](OC(C)=O)C31.[Na+] (stereo partly specified) [OKHOTOSIDE B1]	–	–	–	–	–	–	–	34 µg/mL	–
C=C(C)CCC[C@]1(C)OC(=O)C23CC[C@H]4C(=CC[C@H]5C(C)(C)C(O[C@@H]6OC[C@@H](OS(=O)(=O)[O-])[C@H](O)[C@H]6O[C@@H]6O[C@H](CO)[C@@H](O[C@@H]7O[C@H](COS(=O)(=O)[O-])[C@@H](O)[C@H](O[C@@H]8O[C@H](CO)[C@@H](O)[C@H](OC)[C@H]8O)[C@H]7O)[C@H](O)[C@H]6O[C@@H]6OC[C@@H](O)[C@H](O)[C@H]6O)CC[C@]45C)[C@]2(C)C[C@H](OC(C)=O)C31.[Na+].[Na+] (stereo partly specified) [OKHOTOSIDE B2]	–	–	–	–	–	–	–	13 µg/mL	–
